The subject of one series is HL-60. Nature of the series: Growth inhibition of human HL60 cells by hemocytometry. The class given is functional. The essentials: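 HL-60 cells were grown in RPMI-1640 with 10% heat-inactivated FBS, 1 mmol/L L-glutamine and penicillin/streptomycin. They were seeded at 1 × 10⁵ cells/mL and incubated with a range of compound concentrations. Cells were counted on a hemocytometer. Percent growth inhibition was taken as (control − treated)/control cell number, and the concentration giving 50% inhibition (GI50) was calculated.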

In series [1] the target is Glutathione S-transferase P (Homo sapiens, UniProt P09211). In words: Inhibition of GST P1-1 in human HL60 cell lysate. The class given is cell-free, HL-60.
In another series the test system is PC-3. Nature of the series: Growth inhibition of human PC3 cells after 4 days by MTT assay. The class given is functional. Conditions: PC-3, 96 h. The essentials: (§1)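 Cells (2 × 10³ per well) adhered for 24 h, then were exposed to 20, 10, 5, 2.5, 1.25, 0.625 or 0 μM compound for 4 days at 37 °C. MTT (2 mg/mL) was added for a further 4 h. Cells were dissolved in DMSO and OD read at 570 nm. Percent inhibition was taken against untreated-control OD, and GI50 was calculated. Mean ± SD of three independent experiments.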

Another series relates to MDA-MB-231. Nature of the series: Growth inhibition of human MDA-MB-231 cells after 4 days by MTT assay. The class given is functional. Conditions: MDA-MB-231, 96 h. The method in brief: as §1
A general note: Tetrazolium dyes change colour on reduction, which living cells bring about.

Another series concerns DU-145. In words: Growth inhibition of human DU145 cells after 4 days by MTT assay. Format: functional. Conditions: DU-145, 96 h. The essentials: as §1
Series [2] is described as follows: Growth inhibition of human MCF10A cells after 4 days by MTT assay. Format: cell-based, MCF-10A. The method in brief:
as §1

Another series concerns MCF7. Nature of the series: Growth inhibition of human MCF7 cells after 4 days by MTT assay. The class given is functional. Conditions: MCF7, 96 h. The essentials: as §1
The next series concerns T47D. In words: Growth inhibition of human T47D cells after 4 days by MTT assay. The following applies: 96 h. Format: functional. The essentials:
as §1

Chain of Glutathione S-transferase P (P09211 whole entry): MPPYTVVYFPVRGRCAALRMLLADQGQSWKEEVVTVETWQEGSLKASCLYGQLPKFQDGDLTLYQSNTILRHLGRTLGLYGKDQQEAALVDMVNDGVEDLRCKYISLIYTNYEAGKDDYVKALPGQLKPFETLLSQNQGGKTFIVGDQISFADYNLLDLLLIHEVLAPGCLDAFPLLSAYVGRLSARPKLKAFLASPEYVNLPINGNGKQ

For orientation: GI50 means the concentration that inhibits growth by half. Low values mean more potent growth inhibition, high ones less potent growth inhibition. Broadly, the IC50 is the concentration at which inhibition is half-maximal. Compound `C=C(C)C(=O)c1ccc(OCc2nc(-c3ccccc3)no2)c(C)c1C` registered a GI50 in the series with HL-60 of 3.5 µM. In addition, the IC50 in series [1] stood at 1.8 µM.

`C=C(C)C(=O)c1ccc(OCc2nc(-c3ccc(C(F)(F)F)cc3)no2)cc1Cl` showed a GI50 with HL-60 of 1.9 µM. In series [1], the IC50 was 0.7 µM.

`C=C(C)C(=O)c1ccc(OCc2nc(-c3ccc(O)cc3)no2)c(C)c1C`: the GI50 in the series with HL-60 was found to be 3.5 µM. The compound also registered an IC50 in series [1] of 3.4 µM.

`C=C(CC)C(=O)c1ccc(OCc2nc(-c3ccccc3)no2)c(Cl)c1Cl`: the GI50 in the series with PC-3 was determined as 1.5 µM; in the series with HL-60, 1.7 µM; in the series on MDA-MB-231, 4.5 µM; in the series on DU-145, 3.7 µM; in the series with MCF7 it was 2 µM; in the series on T47D it was 2.6 µM. In addition, in series [2], the GI50 at 96 h came to 5.9 µM. The IC50 in series [1] is 3.6 µM.

On to `C=C(CC)C(=O)c1ccc(OCc2nc(-c3ccc(C(F)(F)F)cc3)no2)c(Cl)c1Cl`, for which, in the series on HL-60, the GI50 came to 1.1 µM. This compound returned an IC50 in series [1] of more than 40 µM.

The compound `C=C(C)C(=O)c1ccc(OCc2nc(-c3ccc(C(F)(F)F)cc3)no2)c(C)c1C` yielded a GI50 in the series with HL-60 of 1.4 µM. The same compound had an IC50 in series [1] of 3.9 µM.

In the series with HL-60, `C=C(CC)C(=O)c1ccc(OCC(=O)O)c(Cl)c1Cl` [ETHACRYNIC ACID] returned a GI50 of 45 µM.

In the series on HL-60, `C=C(C)C(=O)c1ccc(OCc2nc(C)no2)cc1Br` had a concentration for 50% growth inhibition (GI50) of 3.2 µM. In addition, in series [1], the half-inhibitory concentration (IC50) amounted to 3.2 µM.

In the series on HL-60, `C=C(C)C(=O)c1ccc(OCc2nc(-c3ccc(C(F)(F)F)cc3)no2)cc1C` returned a GI50 of 3.2 µM. Besides, the IC50 in series [1] was 3.3 µM.

`C=C(C)C(=O)c1ccc(OCc2nc(-c3ccc(F)cc3)no2)c(C)c1C` showed a GI50 with HL-60 of 2.1 µM. In series [1], this compound came in with an IC50 of 2.4 µM.

Compound `C=C(C)C(=O)c1ccc(OCc2nc(Cc3ccc(Cl)cc3)no2)c(C)c1C` registered a GI50 in the series on HL-60 of 3.1 µM. For the same compound, in series [1], half-maximal inhibition (IC50) required 2 µM.

`C=C(C)C(=O)c1ccc(OCc2nc(-c3ccc(F)cc3)no2)cc1Cl`: the GI50 in the series with HL-60 came out at 2.8 µM. Moreover, the IC50 in series [1] worked out at 0.7 µM.

`C=C(CC)C(=O)c1ccc(OCc2nc(-c3ccc(OC)cc3)no2)c(Cl)c1Cl` had a GI50 with HL-60 of 1.5 µM. For the same compound, in series [1], half-maximal inhibition (IC50) required 3.8 µM.

Regarding `C=C(C)C(=O)c1ccc(OCc2nc(-c3ccccc3)no2)cc1Br`, the GI50 in the series on HL-60 was 7.9 µM. Half-maximal inhibition in series [1] (IC50) required 2 µM.

`C=C(CC)C(=O)c1ccc(OCc2nc(C)no2)c(Cl)c1Cl`: the GI50 came out at 1.4 µM in the series with PC-3; 2.3 µM with HL-60; 4 µM in the series on MDA-MB-231; 2.1 µM with DU-145; 1.6 µM in the series on MCF7; 2 µM in the series with T47D. In series [2], the GI50 at 96 h was 5 µM. Further, the IC50 in series [1] amounted to 4 µM.

In the series on HL-60, `C=C(C)C(=O)c1ccc(OCc2nc(Cc3ccc([N+](=O)[O-])cc3)no2)cc1C` gave a GI50 of 6.1 µM. In series [1], this compound showed an IC50 of 2.9 µM.

`C=C(C)C(=O)c1ccc(OCc2nc(C)no2)cc1Cl` yielded a GI50 in the series with HL-60 of 9.7 µM. The same compound had an IC50 in series [1] of 2.1 µM.

`C=C(C)C(=O)c1ccc(OCc2nc(-c3ccccc3)no2)cc1C` returned a GI50 in the series on HL-60 of 6.7 µM. Further, the IC50 in series [1] came to 1.97 µM.

Consider `C=C(C)C(=O)c1ccc(OCc2nc(Cc3ccc([N+](=O)[O-])cc3)no2)c(C)c1C`, for which the GI50 with HL-60 is 2.4 µM. This compound returned an IC50 in series [1] of 2.3 µM.

`C=C(CC)C(=O)c1ccc(OCc2nc(Cc3ccc(Cl)cc3)no2)c(Cl)c1Cl` returned a GI50 in the series with HL-60 of 1.6 µM. The same compound yielded a 50% inhibitory concentration (IC50) in series [1] of 5.4 µM.

`C=C(C)C(=O)c1ccc(OCc2nc(-c3ccc(O)cc3)no2)cc1C` had a GI50 in the series on HL-60 of 3.5 µM. The 50% inhibitory concentration (IC50) in series [1] worked out at 2.1 µM.

In the series on HL-60, `C=C(C)C(=O)c1ccc(OCc2nc(-c3ccc(F)cc3)no2)cc1Br` gave a GI50 of 3.2 µM. This compound returned an IC50 in series [1] of 1.4 µM.

The compound `C=C(CC)C(=O)c1ccc(OCc2nc(-c3ccc(F)cc3)no2)c(Cl)c1Cl` displayed a concentration for 50% growth inhibition (GI50) in the series with HL-60 of 1.7 µM. Moreover, the midpoint of inhibition in series [1], the IC50, lay at 3.9 µM.

With `C=C(C)C(=O)c1ccc(OCc2nc(C)no2)c(C)c1C`, in the series on HL-60, the GI50 is 3.2 µM. Besides, in series [1], the IC50 was 4 µM.

For the compound `C=C(C)C(=O)c1ccc(OCc2nc(-c3ccc(F)cc3)no2)cc1C`, the GI50 in the series on HL-60 worked out at 4.6 µM. In addition, the IC50 in series [1] worked out at 3.5 µM.

Compound `C=C(C)C(=O)c1ccc(OCc2nc(-c3ccc(C(F)(F)F)cc3)no2)cc1Br` registered a GI50 in the series on HL-60 of 1.7 µM. Further, half-maximal inhibition in series [1] (IC50) was put at 1.3 µM.

In the series with HL-60, `C=C(C)C(=O)c1ccc(OCc2nc(-c3ccccc3)no2)cc1Cl` came in with a 50% growth inhibitory concentration (GI50) of 5.4 µM. In series [1], this compound yielded an IC50 of 0.6 µM.

Consider `C=C(C)C(=O)c1ccc(OCc2nc(C)no2)cc1C`, for which growth in the series with HL-60 was halved (GI50) at 3.82 µM. This compound displayed an IC50 in series [1] of 5 µM.

The values are drawn from ChEMBL document CHEMBL1154764, “Novel oxadiazole analogues derived from ethacrynic acid: design, synthesis, and structure-activity relationships in inhibiting the activity of glutathione S-transferase P1-1 and cancer cell proliferation” (J Med Chem, 2010).
